Values after ≈ are worked out from the molar mass of the structure shown.
Experiments:
P. falciparum (D6) = assay: in vitro antimalarial activity, plasmodial LDH; type: cell-based, Plasmodium falciparum; conditions: Plasmodium falciparum, D6, 72 h, read-out: P. falciparum (D6) IC50
P. falciparum (W2) = assay: in vitro antimalarial activity, plasmodial LDH; type: cell-based, Plasmodium falciparum; conditions: Plasmodium falciparum, W2, 72 h, read-out: P. falciparum (W2) IC50, CQ-resistant W2 strain, 72 h
Outline: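 P. falciparum-infected erythrocytes (2% parasitemia, 2% hematocrit) in RPMI 1640 with 10% human serum and 60 μg/mL amikacin. Exposed to test compound dilutions for 72 h at 37 °C under 90% N2/5% O2/5% CO2. LDH measured with Malstat reagent (30 min, room temperature), then NBT/PES for 1 h in the dark, stopped with 5% acetic acid, read at 650 nm. IC50 from dose-response curves.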

[1] = test system: SK-MEL, KB, BT-549, SK-OV-3, VERO and LLC-PK1 cells; assay: cytotoxicity, neutral red uptake assay; type: cell-based, mammalian; conditions: highest test concentration 4760 ng/mL
Outline: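 Cells seeded at 25 000/well and allowed 24 h to reach confluence. Test compound was then added and incubated 48 h. Viable cells were counted by a modified neutral red uptake method. The panel was four human cancer lines and two noncancerous mammalian kidney lines. Doxorubicin served as positive control and DMSO as negative control.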

[2] = test system: L. donovani promastigotes; assay: in vitro antileishmanial activity, alamarBlue assay; type: cell-based, Leishmania donovani; conditions: Leishmania donovani, 48 h; for IC50: read-out: L. donovani IC50, promastigotes, 48 h; for IC90: read-out: L. donovani IC90, promastigotes, 48 h
C. albicans ATCC90028 = assay: in vitro antifungal activity; type: cell-based, Candida albicans; conditions: Candida albicans; for IC50: ATCC90028, read-out: C. albicans IC50; for MFC: ATCC90028, read-out: C. albicans MFC; for MIC: ATCC90028, read-out: C. albicans MIC
Outline: (§1)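 Modified NCCLS broth method in Sabouraud dextrose. Inoculum set by OD630 to 1.5 × 10^3 CFU/mL. Test compound serially diluted in 20% DMSO/saline, duplicate wells, up to 20 μg/mL. Incubated 70–74 h at 35 °C; 530 nm read before and after. IC50 is 50% growth inhibition; MIC is no detectable growth. MFC from clear wells subcultured on agar. Amphotericin B control.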

C. neoformans ATCC90113 = assay: in vitro antifungal activity; type: cell-based, Cryptococcus neoformans; conditions: Cryptococcus neoformans; for IC50: ATCC90113, read-out: C. neoformans IC50; for MFC: ATCC90113, read-out: C. neoformans MFC; for MIC: ATCC90113, read-out: C. neoformans MIC
Outline: as §1

A. fumigatus ATCC 90906 = assay: in vitro antifungal activity; type: cell-based, Aspergillus fumigatus; conditions: Aspergillus fumigatus; for IC50: ATCC90906, read-out: A. fumigatus IC50; for MFC: ATCC90906, read-out: A. fumigatus MFC; for MIC: ATCC90906, read-out: A. fumigatus MIC
Outline: as §1

SA (ATCC29213) = assay: in vitro antibacterial activity; type: cell-based; conditions: Staphylococcus aureus; for IC50: ATCC29213, read-out: IC50 (concentration that affords 50% growth inhibition), SA; for MBC: ATCC29213, read-out: MBC (minimum bactericidal concentration), SA; for MIC: ATCC29213, read-out: MIC, SA
Outline: (§2)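 Test compound serially diluted in 20% DMSO/saline and plated in duplicate, up to 20 μg/mL. Inoculum in cation-adjusted Mueller–Hinton broth, pH 7.3, set by OD630 to 5 × 10^5 CFU/mL. Incubated 16–20 h at 35 °C; 530 nm read before and after. IC50 is 50% growth inhibition; MIC is no detectable growth. MBC from clear wells subcultured on agar. Ciprofloxacin control.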

MRSA (ATCC33591) = assay: in vitro antibacterial activity; type: cell-based, methicillin-resistant Staphylococcus aureus; conditions: Staphylococcus aureus, ATCC33591|MRSA, read-out: MIC, MRSA
Outline: as §2

[3] = test system: M. intracellulare (ATCC23068); assay: in vitro antibacterial activity, modified alamarBlue procedure; type: cell-based, Mycobacterium intracellulare; conditions: Mycobacterium intracellulare; for IC50: ATCC23068, read-out: IC50 (concentration that affords 50% growth inhibition), M. intracellulare; for MBC: ATCC23068, read-out: MBC (minimum bactericidal concentration), M. intracellulare; for MIC: ATCC23068, read-out: MIC, M. intracellulare
Outline: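 Modified alamarBlue microplate method. Test compound serially diluted in 20% DMSO/saline, duplicate wells, up to 20 μg/mL. Inoculum 2.0 × 10^6 CFU/mL in Middlebrook 7H9 with OADC, pH 7.3, containing 5% alamarBlue. Incubated 70–74 h at 37 °C, 10% CO2; fluorescence 544ex/590em read before and after. MIC: no blue-to-pink change. MBC by subculturing blue wells on agar. Ciprofloxacin control.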

| SMILES | IC50 (P. falciparum (D6)) [µg/mL] | IC50 (P. falciparum (W2)) [µg/mL] | cytotoxicity CTX [1] | IC50 [2] [µg/mL] | IC90 [2] [µg/mL] | IC50 (C. albicans ATCC90028) [µg/mL] | MFC (C. albicans ATCC90028) [µg/mL] | MIC (C. albicans ATCC90028) [µg/mL] | IC50 (C. neoformans ATCC90113) [µg/mL] | MFC (C. neoformans ATCC90113) [µg/mL] | MIC (C. neoformans ATCC90113) [µg/mL] | IC50 (A. fumigatus ATCC 90906) [µg/mL] | MFC (A. fumigatus ATCC 90906) [µg/mL] | MIC (A. fumigatus ATCC 90906) [µg/mL] | IC50 (SA (ATCC29213)) [µg/mL] | MBC (SA (ATCC29213)) [µg/mL] | MIC (SA (ATCC29213)) [µg/mL] | MIC (MRSA (ATCC33591)) [µg/mL] | IC50 [3] [µg/mL] | MBC [3] [µg/mL] | other results |
| --- | --- | --- | --- | --- | --- | --- | --- | --- | --- | --- | --- | --- | --- | --- | --- | --- | --- | --- | --- | --- | --- |
| CCCCCCOc1c(OC)cc(NC(C)CCCNC(=O)C(N)CCSC)c2nc(C(C)(C)C)ccc12 (stereo not drawn) [compound 102, 2-Amino-N-(4-(2-tert-butyl-5-(hexyloxy)-6-methoxyquinolin-8-ylamino)pentyl)-4-(methylthio)butanamide] | 2.8 (≈ 5.12 µM) | 2.8 (≈ 5.12 µM) | NC (NC, not cytotoxic up to 4760 ng/mL (4.76 μg/mL)) | 5.9 (≈ 10.8 µM) | 22 (≈ 40.2 µM) | > 20 | > 20 | > 20 | > 20 | > 20 | > 20 | > 20 | > 20 | > 20 | 5.03 (≈ 9.2 µM) | 20 (≈ 36.6 µM) | 10 (≈ 18.3 µM) | 20 (≈ 36.6 µM) | 11.2 (≈ 20.4 µM) | 20 (≈ 36.6 µM) | MIC [3]: 20 µg/mL (≈ 36.6 µM) |
| CCCCCCOc1c(OC)cc(NC(C)CCCNC(=O)C(N)C(C)CC)c2nc(C(C)(C)C)ccc12 (stereo not drawn) [compound 104, 2-Amino-N-(4-(2-tert-butyl-5-(hexyloxy)-6-methoxyquinolin-8-ylamino)pentyl)-3-methylpentanamide] | 4.76 (≈ 9 µM) | 4 (≈ 7.56 µM) | NC (NC, not cytotoxic up to 4760 ng/mL (4.76 μg/mL)) | 16 (≈ 30.3 µM) | 30 (≈ 56.7 µM) | > 20 | > 20 | > 20 | > 20 | > 20 | > 20 | > 20 | > 20 | > 20 | 13.2 (≈ 24.9 µM) | > 20 | > 20 | > 20 | > 20 | > 20 | MIC [3]: > 20 µg/mL |
| CCCCCCOc1c(OC)cc(NC(C)CCCNC(=O)C(N)Cc2cnc[nH]2)c2nc(C(C)(C)C)ccc12 (stereo not drawn) [compound 105, 2-Amino-N-(4-(2-tert-butyl-5-(hexyloxy)-6-methoxyquinolin-8-ylamino)pentyl)-3-(1H-imidazole-5-yl)propanamide] | 2.4 (≈ 4.34 µM) | 1.7 (≈ 3.08 µM) | NC (NC, not cytotoxic up to 4760 ng/mL (4.76 μg/mL)) | 3.5 (≈ 6.33 µM) | 7 (≈ 12.7 µM) | 19.4 (≈ 35.1 µM) | > 20 | > 20 | > 20 | > 20 | > 20 | > 20 | > 20 | > 20 | 2.79 (≈ 5.05 µM) | 10 (≈ 18.1 µM) | 5 (≈ 9.05 µM) | 10 (≈ 18.1 µM) | 5.94 (≈ 10.7 µM) | 10 (≈ 18.1 µM) | MIC [3]: 10 µg/mL (≈ 18.1 µM) |
| CCCCCCOc1c(OC)cc(NC(C)CCCNC(=O)C(N)Cc2ccccc2)c2nc(C(C)(C)C)ccc12 (stereo not drawn) [compound 106, 2-Amino-N-(4-(2-tert-butyl-5-(hexyloxy)-6-methoxyquinolin-8-ylamino)pentyl)-3-phenylpropanamide] | > 4.76 | > 4.76 | NC (NC, not cytotoxic up to 4760 ng/mL (4.76 μg/mL)) | 9.89 (≈ 17.6 µM) | > 40 | > 20 | > 20 | > 20 | 9.83 (≈ 17.5 µM) | 20 (≈ 35.5 µM) | 20 (≈ 35.5 µM) | > 20 | > 20 | > 20 | 10.7 (≈ 19 µM) | > 20 | 20 (≈ 35.5 µM) | 20 (≈ 35.5 µM) | 18.1 (≈ 32.1 µM) | > 20 | MIC [3]: > 20 µg/mL |
| CCCCCCOc1c(OC)cc(NC(C)CCCNC(=O)C(C)N)c2nc(C(C)(C)C)ccc12 (stereo not drawn) [compound 107, 2-Amino-N-(4-(2-tert-butyl-5-(hexyloxy)-6-methoxyquinolin-8-ylamino)pentyl)-propanamide] | > 4.76 | > 4.76 | NC (NC, not cytotoxic up to 4760 ng/mL (4.76 μg/mL)) | 17.1 (≈ 35.2 µM) | 37.3 (≈ 76.7 µM) | > 20 | > 20 | > 20 | > 20 | > 20 | > 20 | > 20 | > 20 | > 20 | > 20 | > 20 | > 20 | > 20 | > 20 | > 20 | MIC [3]: > 20 µg/mL |
| CCCCCCOc1c(OC)cc(NC(C)CCCNC(=O)C(N)Cc2cc3ccccc3[nH]2)c2nc(C(C)(C)C)ccc12 (stereo not drawn) [compound 108, 2-Amino-N-(4-(2-tert-butyl-5-(hexyloxy)-6-methoxyquinolin-8-ylamino)pentyl)-3-(1H-indol-2-yl)propanamide] | > 4.76 | > 4.76 | NC (NC, not cytotoxic up to 4760 ng/mL (4.76 μg/mL)) | 19.1 (≈ 31.7 µM) | > 40 | > 20 | > 20 | > 20 | 5.09 (≈ 8.46 µM) | 10 (≈ 16.6 µM) | 10 (≈ 16.6 µM) | > 20 | > 20 | > 20 | 4.98 (≈ 8.27 µM) | > 20 | 10 (≈ 16.6 µM) | 10 (≈ 16.6 µM) | 12.7 (≈ 21.2 µM) | 20 (≈ 33.2 µM) | MIC [3]: 20 µg/mL (≈ 33.2 µM) |

Reference: PMC6045484 (ACS Omega, 2018)
